# ChEMBL document CHEMBL1123441, “Carrier-linked primaquine in the chemotherapy of malaria” (J Med Chem, 1986)
# “And” between values parts separate entries of the source, which are not always exact repeats. Equal entries are not always repeated.
# Experiments:
# [1] = species on record: Mus musculus; assay: Compound is evaluated for therapeutic efficacy; assay type: ADME, organism-based; settings: in vivo
# Method in brief: (§1)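 Female A/J mice (~20 g, groups of 6–8) inoculated via tail vein with 10^4 Plasmodium berghei sporozoites. Drug, conjugate or carrier alone in 0.5 mL PBS given intravenously 2–3 h later; doses as mg primaquine base/kg. Giemsa-stained thin blood smears were read up to day 12, and mice without parasitemia by day 12 were scored cured. An untreated control group was run per experiment. CPD50 came from probit-transformed dose–response data, with results pooled from at least two experiments.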
# [2] = (§2) Compound is evaluated for acute lethal toxicity by intravenous administration; assay type: organism-based; settings: mouse, in vivo
# Method in brief: (§3)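 Noninfected mice in groups of eight, given a single intravenous injection of varying doses (mg primaquine base/kg) of free or protein-coupled drug. Highest conjugate dose was limited by solubility.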
# [3] = test system: Mus musculus; assay: as §2; assay type: organism-based; settings: in vivo; method in brief: as §3
# [4] = test system: Mus musculus; assay: Free and protein-conjugated compound is evaluated for curative effect, at the 11 mg/kg; assay type: functional; method in brief: as §1
# [5] = test system: Mus musculus; assay: Free and protein-conjugated compound is evaluated for curative effect, at the 14.5 mg/kg; assay type: functional; method in brief: as §1
# [6] = test system: Mus musculus; assay: Free and protein-conjugated compound is evaluated for curative effect, at the 7 mg/kg; assay type: functional; method in brief: as §1
# [7] = test system: Mus musculus; assay: Free and protein-conjugated compound is evaluated for curative effect, at the 8 mg/kg; assay type: functional; method in brief: as §1
# [8] = test system: Mus musculus; assay: Free and protein-conjugated compound is evaluated for curative effect, at the 9.5 mg/kg; assay type: functional; method in brief: as §1
# [9] = Ratio of LD50 (lethal toxicity in mice) to that of CPD50 (therapeutic efficacy); assay type: organism-based; settings: mouse, in vivo
# Method in brief: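 Therapeutic index as LD50/CPD50 (mg primaquine base/kg). LD50 came from probit analysis of deaths after intravenous dosing of noninfected mice, groups of eight. CPD50 came from probit analysis of cure (no parasitemia by day 12) in A/J mice given intravenous drug 2–3 h after intravenous inoculation of 10^4 P. berghei sporozoites.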
smiles,measurement,setting,value
COc1cc(NC(C)CCCN)c2ncccc2c1 (centres undefined) [PRIMAQUINE],CPD50,[1],13 mg/kg and 20 mg/kg
same,LD50,[2],16 mg/kg
same,LD10,[3],13 mg/kg
same,Cure,[4],20%
same,Cure,[5],69%
same,Cure,[6],0%
same,Cure,[7],13%
same,Cure,[8],13%
same,selectivity ratio,[9],1.2
